In assay [1] the target is T1, Glutamate NMDA receptor; GRIN1/GRIN2A (Homo sapiens, UniProt Q05586+Q12879). Kind of assay: Antagonist activity at NR1-1a/NR2A receptor expressed in Xenopus laevis oocytes assessed as inhibition of glutamate/glycine-induced current at -80mV holding potential by two-electrode voltage-clamp electrophysiology. Particulars: Oocyte. The assay is classed as functional, cell-based. In short, it runs like this: (§1)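 Holding-potential dependence was measured in oocytes expressing GluA1i or GluN1/2A at -40, -60 and -80 mV by two-electrode voltage clamp. One fixed toxin concentration, chosen from the -60 mV concentration-response data, was co-applied with 100 μM glutamate (GluA1i) or with glutamate plus glycine at 100 μM each (GluN1/2A). The read-out was the reduction in receptor current.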
For orientation: In two-electrode clamp one electrode senses voltage and the other passes current.

The target in assay [2] is T1, Glutamate NMDA receptor; GRIN1/GRIN2A. Put plainly: Antagonist activity at NR1-1a/NR2A receptor expressed in Xenopus laevis oocytes assessed as inhibition of glutamate/glycine-induced current at -60mV holding potential by two-electrode voltage-clamp electrophysiology. It counts as functional, cell-based, Oocyte. In short, it runs like this:
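Two-electrode voltage clamp at -60 mV holding potential on Xenopus oocytes expressing homomeric GluA1i or heteromeric GluN1/2A. Antagonist was co-applied with agonist: 100 μM glutamate for GluA1i, and 100 μM glutamate plus 100 μM glycine for GluN1/2A. IC50 came from concentration-inhibition curves of normalized currents (n = 3). The error term is given as the % difference between the IC50 and antilog(logIC50 + SEM).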

The target is the same in assay [3]. Kind of assay: Antagonist activity at NR1-1a/NR2A receptor expressed in Xenopus laevis oocytes assessed as inhibition of glutamate/glycine-induced current at -40mV holding potential by two-electrode voltage-clamp electrophysiology. It counts as functional, cell-based. Particulars: Oocyte. In short, it runs like this:
as §1

Assay [4] has as its system Glutamate receptor ionotropic, AMPA 1 (GluA1i). Kind of assay: Antagonist activity at GluR1 expressed in Xenopus laevis oocytes assessed as inhibition of glutamate-induced current at -40mV holding potential by two-electrode voltage-clamp electrophysiology. The conditions noted are these: Oocyte.
Assay [5] is described as follows: Selectivity ratio of IC50 for NR1-1a/NR2A receptor to IC50 for GluR1.
Assay [6] concerns Glutamate receptor ionotropic, AMPA 1 (GluA1i). Kind of assay: Antagonist activity at GluR1 expressed in Xenopus laevis oocytes assessed as inhibition of glutamate-induced current at -80mV holding potential by two-electrode voltage-clamp electrophysiology. The conditions noted are these: Oocyte.
Assay [7] has the same test system. Kind of assay: Antagonist activity at GluR1 expressed in Xenopus laevis oocytes assessed as inhibition of glutamate-induced current at 0.1 uM at -60mV holding potential by two-electrode voltage-clamp electrophysiology. The conditions noted are these: Oocyte.
Assay [8] concerns the target T1, Glutamate NMDA receptor; GRIN1/GRIN2A. Kind of assay: Antagonist activity at NR1-1a/NR2A receptor expressed in Xenopus laevis oocytes assessed as inhibition of glutamate/glycine-induced current at 10 uM at -60mV holding potential by two-electrode voltage-clamp electrophysiology. The assay is classed as functional, cell-based. Particulars: Oocyte. The gist of the method:
(§2)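 Single-concentration screen at 0.1 and 10 μM by two-electrode voltage clamp (-60 mV) in Xenopus oocytes. Toxin was co-applied with 100 μM glutamate (GluA1i) or with 100 μM glutamate plus 100 μM glycine (GluN1/2A). Percent inhibition was taken from the decrease in agonist-evoked current.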

Assay [9] shares this target. Kind of assay: Antagonist activity at NR1-1a/NR2A receptor expressed in Xenopus laevis oocytes assessed as inhibition of glutamate/glycine-induced current at 0.1 uM at -60mV holding potential by two-electrode voltage-clamp electrophysiology. The assay is classed as functional, cell-based. Particulars: Oocyte. The gist of the method:
as §2

The values below come from ChEMBL document CHEMBL1268910, “Assessment of structurally diverse philanthotoxin analogues for inhibitory activity on ionotropic glutamate receptor subtypes: discovery of nanomolar, nonselective, and use-dependent antagonists” (J Med Chem, 2010).

As a reminder, the inhibition is the percentage by which the read-out fell short of the control. A word on the pIC50: it is −log10 of the IC50, conventionally taken in molar units.

SMILES strings stand for the structures. pIC50: −log10 of the molar value. Activity calls are given as the source filed them. The calls are words filed in the database; no cut-off is given here.

As for `NCCCNCCCCNCCCNC(=O)[C@H](CC1CCCCC1)NC(=O)C1CC1`, the inhibition result in assay [1] and in [3] was “Active” each time. In assay [2], the pIC50 was 5.59.
As for `NCCCNCCCCNCCCNC(=O)[C@H](CC1CCCCC1)NC(=O)C1CCCCC1`, the inhibition result in assay [1], in assay [4], in [6] and in assay [3] was “Active” in each case. The Ratio IC50 in [5] came to 31. Further, the pIC50 in assay [2] was 6.18. Also, in assay [7], the inhibition was 35%.
Consider `CCCC(=O)N[C@@H](CC1CCCCC1)C(=O)NCCCNCCCCNCCCN`, for which the inhibition result in [1], in [4], in assay [6] and in [3] was “Active” throughout. Also, the Ratio IC50 in assay [5] worked out at 137. In addition, the pIC50 in assay [2] is 5.36. For the same molecule, the inhibition in assay [7] was 35%.
With `NCCCNCCCCNCCCNC(=O)[C@H](CNC(=O)Cc1ccccc1)NC(=O)C1CCCCC1`, the pIC50 in [2] is 5.55. Further, the inhibition in [7] worked out at 35%.
In the case of `NCCCNCCCCNCCCNC(=O)[C@H](CC1CCCCC1)NC(=O)CC12CC3CC(CC(C3)C1)C2`, the inhibition result in [1], in [4], in [6] and in [3] was “Active” each time. The Ratio IC50 in [5] was 8. In addition, the pIC50 in [2] is 6.10. The inhibition in [7] is 35%.
Consider `NCCCNCCCCNCCCNC(=O)[C@H](CCCNC(=O)Cc1ccccc1)NC(=O)C1CCCCC1`, for which the pIC50 in [2] is 5.99. The inhibition in assay [7] was found to be 35%.
`NCCCNCCCCNCCCNC(=O)[C@H](CC1CCCCC1)NC(=O)c1ccc(-c2ccccc2)cc1`: the inhibition result in assay [1], in assay [4], in assay [6] and in assay [3] was “Active” each time. Moreover, in [5], the Ratio IC50 worked out at 17. The pIC50 in assay [2] was 5.84. Further, the inhibition in assay [7] stood at 35%.
Consider `CCCC(=O)N[C@@H](Cc1ccc(O)cc1)C(=O)NCCCNCCCCNCCCN` [PHILANTHOTOXIN 343], for which the inhibition result in [1] and in [3] was “Active” each time. Also, the inhibition in assay [8] turned out to be 61%; in assay [9], 9%. The negative-log IC50 (pIC50) in assay [2] was 5.56.
`NCCCNCCCCNCCCNC(=O)[C@H](CC1CCCCC1)NC(=O)Cc1cccc2ccccc12`: the inhibition result in [1], in [4], in assay [6] and in assay [3] was “Active” each time. In addition, the figures for the inhibition in [8], in [9] and in assay [7] were 92%, 63% and 35%, respectively. For the same molecule, the Ratio IC50 in assay [5] came out at 1. Further, the pIC50 in [2] was 7.33.
